Bioassay records from PubChem.
hDAT+cocaine: human DAT dopamine uptake with cocaine, either direction | Q01959 | LLC-PK1 hDAT cells, [14C]-dopamine uptake with cocaine IC80; actives deviate in either direction | B-score at 10 µM | 110,000 compounds, 1.3% hits;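 active = Z score or B-score, a plate-position-corrected score, falls beyond the plate's 99.7% confidence bounds, in either direction; inactive = both scores lie inside the 99.7% bounds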;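 note: scored against the spread of the other compound wells on the same plate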
Cav32 inh: inhibitors of human Cav3.2 T-type calcium channel | Cav3.2-expressing cells, Fluo-4 calcium fluorescence FDSS; active compounds read low | B-score at 10 µM | 100,000 compounds, 4% hits;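 active = single-dose well whose peak fluorescence ratio is a statistical outlier from its plate by either plate-standardised score or position-corrected B-score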
HIV Rev-RRE inh: HIV Rev-RRE protein-RNA interaction inhibition | AID 704 | P05866 | inhibition, % at 8 µM | Rev peptide-RRE RNA binding, FRET | 97,000 compounds, 0.79% hits;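 active = inhibition above the screen-wide mean plus 3 SD, cut at about 35% in these data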;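 note: 0% = median DMSO wells and 100% = median Neomycin B control wells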
Target sequence (P05866 whole entry, looked up): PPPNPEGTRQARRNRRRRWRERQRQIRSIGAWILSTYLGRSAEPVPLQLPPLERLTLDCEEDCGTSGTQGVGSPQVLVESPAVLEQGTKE
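Assay system: Rev peptide and RRE RNA, both fluorescently labelled; times: 5 min preincubation and 15 min binding, 25 °C; detection: FRET, ex 480 nm, em 540 and 671 nm; read-out basis: % inhibition from 671/540 nm acceptor-to-donor ratio, scaled between controls; benchmarks: DMSO low control, neomycin B high control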
EphB4 ephrin blk: EphB4-ephrin-B2 interaction antagonism; P54760; EphB4 LBD / TNYL-RAW-Alexa532 peptide, fluorescence polarization; inhibition, % at 7 µM; 97,000 compounds, 0.15% hits; AID 720;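 active = inhibition above the screen-wide mean inhibition plus 3 SD, cut at about 15% in these data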;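 note: 0% = DMSO wells and 100% = excess unlabeled TNYL-RAW peptide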
Numbers without * were called inactive; · = no result given; [ ] = dose if it differs, or a comment. Shown are actives, neighbours in structure and some others; about 5.4% of the full set was active somewhere.

SMILES | hDAT+cocaine | Cav32 inh | HIV Rev-RRE inh | EphB4 ephrin blk
O=C(Nc1ccc2c(c1)OCO2)C(c1ccc(Cl)cc1)N1CCN(C(=O)c2ccco2)CC1 (stereo unspecified) | 2.4* | -4.3* | 8 | 3
CC(=O)Nc1nnc(SCC(=O)NCC2CCCO2)s1 (stereo unspecified) | -0.4 | 0.79 | · | ·
Cc1c(NC(=O)c2ccccc2)c(=O)n(-c2ccccc2)n1C | -1.4 | 0.03 | 4 | 2
O=C(Nc1cccc(F)c1)C1CC(=O)N(c2ccc(Br)cc2)C1 (stereo unspecified) | -0.76 | -5.4* | 11 | -5
CCCc1nc2ccccc2c(=O)n1/N=C/c1ccc(O)cc1 | -0.75 | 0.1 | 11 | 7
CCOc1ccccc1NC(=S)NCc1ccco1 | -0.12 | 0.98 | 5 | 3
CC(=O)Nc1ccc2nc(-c3ccncc3)[nH]c2c1 | 0.34 | -0.24 | 7 | 1
COc1ccc(CN(C(=O)CSc2nnc(-c3ccccc3F)o2)c2ccc(F)cc2)cc1 | 1.1 | -4.8* | 1 | -3
O=C(CCc1ccccc1)Nc1cc(C(F)(F)F)ccc1Cl | -0.21 | -1.1 | 15 | 2
Cc1nn(Cc2ccccc2)c2c1C(c1cccc(Cl)c1)C(C#N)=C(N)O2 (stereo unspecified) | 0.79 | 0.005 | 15 | 1
CCOC(=O)C1=C(C)NC(C)=C(C(=O)OCC)C1c1ccccc1/C=C/C(=O)OC(C)(C)C | 0.46 | -4* | · | ·
Clc1cc(Br)ccc1OCCOCCN1CCOCC1 | -0.79 | 0.67 | 2 | 1
CCCCCCn1c(C)nc2c(c1=O)c1nc3ccccc3nc1n2/N=C/c1ccco1 | 0.22 | -5.1* | -2 | -5
COc1ccc(NC(=O)c2cc3n(n2)C(C(F)(F)F)CC(c2ccc4c(c2)OCO4)N3)cc1OC (stereo unspecified) | · | · | -2 | -9
N#CCSc1nnc(Cc2cccc3ccccc23)n1C1CCCCC1 | 0.73 | -5.7* | 8 | 2
CC(C)SCc1nc2ccccc2[nH]1 | · | · | 4 | -5
Cc1cc(=O)[nH]c(SCC(=O)Nc2ccc(Br)cc2)c1C#N | 0.46 | -9.8* | 2 | 0
COc1ccc(CC(=O)Nc2cccc(-c3nnc(-c4ccc(C)cc4)o3)c2)cc1OC | 1.7 | -0.7 | · | ·
COc1ccc(CCNC(=O)Cn2c(=O)n(Cc3ccco3)c(=O)c3ccc(Cl)cc32)cc1OC | -0.69 | -0.17 | · | ·
COc1ccccc1N1CCN(C(c2ccccc2Cl)c2nnnn2C(C)(C)C)CC1 (stereo unspecified) | 0.31 | -6.8* | 8 | 2
CC(C)NC(C(=O)Nc1cc(Cl)cc(Cl)c1)c1ccccc1 (stereo unspecified) | -0.49 | -4.6* | 13 | 0
CCc1ccc(S(=O)(=O)NCCc2csc(-c3ccccc3)n2)s1 | 0.023 | -4.5* | 18 | -2
CCc1cccc(NC(=O)CSC2=NS(=O)(=O)c3ccccc32)c1 | -1.6 | -5.4* | 11 | 1
Cc1ccc(OCc2nnc(SCC(=O)Nc3ccc4c(c3)OCCO4)n2Cc2ccco2)cc1 | 0.86 | -6* | 1 | -1
CC1CCCN(c2nc3ccccc3nc2C(C#N)C(=O)OC2CCCCC2)C1 (stereo unspecified) | -1.4 | -2.2 | 11 | -1
SMILES | hDAT+cocaine | Cav32 inh | HIV Rev-RRE inh | EphB4 ephrin blk
Clc1ccc(-c2noc(CSc3nnc(-c4ccncc4)n3-c3ccccc3)n2)cc1 | 1.8 | -4.9* | 7 | -3
CC1CCN(c2nc3ccc(C(=O)N4CCN(Cc5ccccc5)CC4)cc3s2)CC1 | 1.6 | -5.8* | -1 | 1
C=CCNc1nc2c(c(=O)n(C)c(=O)n2C)n1CC(=C)C | 0.03 | 0.058 | · | ·
On1c2c(c3c4nonc4ccc31)CCCC2 | -2.4 | -5.8* | 15 | -2
CCCCCCNC(=O)N[C@@H](C(=O)NCCC[C@H]1CN2C(=NC[C@@H]2Cc2ccccc2)N1CCc1cccc(OC)c1)C(C)C | -3* | -2.1 | · | ·
N#C/C(=C\c1ccc(O)c(O)c1)S(=O)(=O)c1ccccc1 | -2.6* | -3.6 | 32 | 7
Cc1cccnc1Nc1nc(-c2ccc(O)c(O)c2)cs1 | 4.6* | 2.4 | 8 | 2
COCCN1C(=O)N[C@@H](c2ccccc2)[C@@H](C(=O)OC)[C@H]1C | -0.22 | 0.041 | · | ·
Cc1ccc(CCNC(=O)C2CCCN(C(=O)c3cc4sccc4n3C)C2)cc1 (stereo unspecified) | -0.96 | -4.8* | 4 | 5
COc1ccc(NC(=O)C2CCN(Cc3cnn(-c4ccccc4)c3-n3cccc3)CC2)cc1OC | -1.4 | -1.5 | 6 | 6
O=C(NCCc1c[nH]c2ccccc12)C(=O)NCC1OCCN1S(=O)(=O)c1ccc(F)cc1 (stereo unspecified) | 0.86 | -5.9* | · | ·
CC(=O)C1=C(C)NC(C)=C(C(C)=O)C1c1ccc(-c2ccccc2Cl)o1 | 1.4 | -5.6* | -1 | 0
Cc1ccccc1Nc1ncnc2c1cnn2-c1ccccc1 | 3.1* | -2.8 | · | ·
Cc1[nH][nH]c(=O)c1C(c1c(C)[nH][nH]c1=O)c1cn(Cc2cccc3ccccc23)c2ccccc12 | -0.4 | -5.1* | 0 | 4
O=C(O)c1cn(-c2ccc(F)c(F)c2)c2c(F)c(F)c(F)c(F)c2c1=O | -1.1 | 0.7 | -2 | -6
Cc1cc(NC(=O)CSc2nc(CC(C)(C)C)nc3c2c(=O)n(C)c(=O)n3C)no1 | -0.67 | -1.5 | 5 | 1
CCc1nnc(NC(=O)C2Cc3ccccc3CN2S(=O)(=O)c2c(C)c(C)cc(C)c2C)s1 (stereo unspecified) | 0.75 | -3.5 | -1 | -6
CN(C)S(=O)(=O)c1ccc2c(c1)C(CC(=O)O)NC2=O (stereo unspecified) | -0.34 | -0.49 | 5 | -7
O=C(Cn1cnc2cc(Cl)ccc2c1=O)Nc1ccc2c(c1)OCO2 | 0.5 | -0.95 | 4 | 10
Cn1c(SCC(=O)Nc2nc3c(s2)CCCC3)nnc1-c1ccccc1 | 1.4 | -6.1* | 7 | 1
Cc1ccc(CNC(=O)C(=O)NCC2OCCN2C(=O)c2ccc(Cl)cc2)cc1 (stereo unspecified) | 0.93 | -4.4* | · | ·
Cc1c(-c2cccs2)[n+](=O)c2c(n1[O-])CCCC2 | -0.85 | 0.2 | · | ·
O=C(NNC1=C(C(=O)C(F)(F)F)CCC1)c1ccc(Br)cc1 | -0.78 | -5.1* | 1 | 3
COc1ccc(NC(=O)CSc2nnc(Cc3cccn3C)n2-c2ccc(C)cc2)cc1OC | 0.9 | -2.2 | 4 | 7
COc1ccc(-c2cc(=O)[nH][nH]2)cc1 | 0.01 | 0.44 | 9 | -3
CCOC(=O)C1=C(C)N=c2s/c(=C\c3cccn3C)c(=O)n2C1c1cccc(OC)c1OC (stereo unspecified) | 0.7 | 0.19 | 88*[fluorescence artefact?] | 5
COC(=O)[C@@H]1C[C@@]2(O)[C@H](O)[C@H](O)[C@H](O)C[C@H]2N1Cc1ccc(-c2ccccc2)cc1 | 0.57 | 0.006 | · | ·
Cn1c(=O)c(-c2ccccc2)nc2ccccc21 | 1.2 | 0.31 | 6 | -1
Cc1cccc(S(=O)(=O)c2c(N)n(/N=C/c3ccco3)c3nc4ccccc4nc23)c1 | 0.045 | -0.15 | 17 | 6
C=CCSC1=C(C#N)C(c2ccc(C(C)C)cc2)CC(=O)N1 (stereo unspecified) | 1.3 | -3.5* | 10 | -6
